# Compounds with a hit are over-represented: about 2.7% of the library has one in this group of screens.
# Yeast growth inh – chemicals that inhibit yeast BB579 growth in restrictive medium (lifespan-shortening candidates); S. cerevisiae BB579 growth, OD615, 48 h; inhibition, % at 10 µM; 140,000 tested, 0.51% active;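 active = inhibition above a set limit, 3 SD over the mean compound inhibition, cut at about 44% in these data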
#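 Detection: OD615 turbidity measurement; Material: Saccharomyces cerevisiae DeaD strain BB579, replicative lifespan model yeast; Timing: 48 h exposure, 30 °C; Doses: single 10 µM dose; Medium: CSMM-D restrictive synthetic medium containing dextrose (glucose); Controls: amphotericin B at 10 µg/mL as positive control.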
# sdo1 growth – restores growth of sdo1-depleted yeast; AID 817; S. cerevisiae sdo1-depleted JHY4D growth rescue, OD600 30 h; hits give high values; pdr5 snq2 efflux-pump mutant strain; z-score at 10 µM; 140,000 tested, 0.21% active;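 active = z-score above 3 at both the 24 hr and the 30 hr optical density reads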;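 also: z-score against mean and SD of all compound wells on the same plate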
# RAM inhibit – blocks the yeast RAM network | S. cerevisiae dse1pr::URA3 reporter, 5-FOA growth OD615, 2 d; analog-sensitive cbk1-as2 kinase mutant strain | inhibition, % at 50 µM | AID 868 | 190,000 tested, 1.8% active;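 active = inhibition above a set limit, 3 SD over mean compound inhibition, cut at about 8.4% in these data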;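 also: 0% = DMSO-only wells with no growth and 100% = 10 µM 1-NA-PP1 full growth; inhibition rescues growth on 5-FOA so higher OD means more RAM inhibition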
# Yeast lifespan up – yeast lifespan extension; S. cerevisiae growth with nicotinamide, OD615; deaD strain in restrictive glucose medium; inhibition of the nicotinamide effect, % at 10 µM; 130,000 tested, 0.68% active;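 active = inhibition above a set limit, placed 3 SD over the median of all compounds, cut at about 26% in these data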;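 also: 0% = nicotinamide-treated wells and 100% = cells grown without nicotinamide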
#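 assay system = DeaD-strain S. cerevisiae | measured by = absorbance at 615 nm | probe or stimulus = nicotinamide 1.5 mM | buffer or medium = CSMM-D glucose medium, restrictive | times = 48 h at 30 °C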
# RAM efflux-def – RAM network inhibitors in efflux-deficient yeast. shares compounds with RAM inhibit. S. cerevisiae efflux-deficient reporter strain, 5-FOA growth OD615, 2 days. max inhibition, %. 1,200 tested, under 10 active; call rule not given here;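 also: plate controls were vehicle for no effect and reference inhibitor for full effect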
# Active calls of the source: *; . = no result given.
SMILES,Yeast growth inh,sdo1 growth,RAM inhibit,Yeast lifespan up,RAM efflux-def
CC1=NN(c2ccccc2)C(=O)C1N=Nc1ccc(C)cc1 (stereo not given),.,.,4.8,.,.
O=C(NCCCN1CCOCC1)c1cccc(S(=O)(=O)Nc2cc(Cl)ccc2Cl)c1,.,.,1.1,.,.
CCOc1ccc(S(=O)(=O)N2CCCCC2)c(C)c1C,.,.,0.5,.,.
CCOC(=O)C(C)(C)N(Cc1cccc(C)c1)S(=O)(=O)c1cccc([N+](=O)[O-])c1,-16.5,-1.19,12.6*,-0.5,0.5
O=C(O)CCCC(=O)Nc1cccc(C(=O)Nc2ccccc2C(=O)O)c1,.,.,0.0,.,.
O=C(/C=C/c1ccc2c(c1)OCO2)NCCSCc1c(Cl)cccc1Cl,-17.1,-1.5,15.1*,-8.8,2.5
COc1ccccc1-c1ccc(SCc2ccc([N+](=O)[O-])cc2)nn1,.,.,14.3*,.,3.3
O=C(Nc1ccccc1C(F)(F)F)c1cc(S(=O)(=O)N2CCC3(CC2)OCCO3)ccc1F,-38.2,-1.24,3.1,-4.6,.
CCCCOc1cccc(C(=O)NC(=S)Nc2cccc(C(F)(F)F)c2)c1,-49.6,-1.38,13.4*,3.9,3.0
O=[N+]([O-])c1cc(C(F)(F)F)cc([N+](=O)[O-])c1NCc1cccnc1,-20.0,0.58,2.0,-1.1,.
Cc1ccc(OCC(O)Cn2c3ccccc3c3ccccc32)cc1 (stereo not given),-60.2,-1.22,12.0*,-16.9,2.5
CCN(Cc1ccccc1)c1ccc(/C=C(\C#N)c2ccccn2)cc1,-47.2,-0.03,17.0*,4.6,10.0
N#Cc1cnc(NOCc2ccc(Cl)cc2)nc1,.,.,1.4,.,.
CC(=O)c1ccc(OC(=O)CCN2c3ccccc3Sc3ccccc32)cc1,-30.0,-0.28,11.4*,4.9,3.3
CC1=NN(c2nc(-c3ccc(C)cc3)cs2)C(=O)C1N=Nc1ccc(C(N)=O)cc1 (stereo not given),.,.,12.0*,.,7.4
CN(C)S(=O)(=O)c1cc(NC(=O)COC(=O)Cc2ccc(Br)cc2)ccc1Cl,-37.6,-0.51,11.8*,4.1,1.3
CCOC(=O)C1=C(N)OC2=C(C(=O)CCC2)C1c1ccc(C)s1 (stereo not given),-26.2,-0.6,0.3,7.4,.
Cc1ccc(S(=O)(=O)N2CCC(=O)N(C(COCc3cccc(C)c3)Cc3ccccc3)CC2)cc1 (stereo not given),-12.9,-0.55,13.7*,19.7,2.5
CCCNC(=O)CS(=O)Cc1nc(-c2ccccc2C)oc1C (stereo not given),1.2,0.59,0.7,-7.0,.
CC(=O)c1ccc(NC(=O)c2ccc(S(=O)(=O)N3CCCC3)cc2)cc1,-31.9,-0.15,2.1,-6.3,.
O=S(=O)(Nc1ccc(S(=O)(=O)Nc2ccccc2)cc1)c1ccccc1,-8.6,0.05,0.9,-12.1,.
COc1ccc(/C=C/C(=O)Nc2cc(S(=O)(=O)N3CCCCC3)ccc2N2CCCCC2)cc1OC,-13.7,1.46,11.8*,-0.2,13.1
C=CCOc1cccc(NC(=O)c2ccccc2SC)c1,.,.,3.4,.,.
COc1cc(NS(=O)(=O)c2ccc(NC(C)=O)cc2)nc(OC)n1,-37.2,0.92,1.7,-3.9,.
COc1cccc(N/C(SCc2ccccc2C)=C(/C#N)C(=O)NCc2cccs2)c1,-66.2,1.08,19.7*,4.4,4.3
SMILES,Yeast growth inh,sdo1 growth,RAM inhibit,Yeast lifespan up,RAM efflux-def
O=C(CC1SC(=Nc2ccc(OC(F)F)cc2)N(CCC2=CCCCC2)C1=O)Nc1ccccc1F (stereo not given),-13.2,0.47,11.5*,0.9,1.8
C=CCSc1nc2ccccc2c2nc(-c3ccccc3)nn12,-10.1,0.65,13.0*,-6.5,2.5
Cc1ccc(/C=C/C(=O)OCC(=O)Nc2ccccc2Sc2ccccc2)cc1,-28.5,-0.37,19.4*,9.8,6.5
CN(C)C(=O)c1ccc(NC(=O)COc2ccc([N+](=O)[O-])cc2)cc1,.,.,5.8,.,.
O=C(CSCC(=O)Nc1ccc2ccccc2c1)NCc1ccccc1,-35.5,-0.6,4.0,-18.8,.
Cc1nn(-c2cc(Cl)ccc2Cl)c(C)c1C(=O)O,.,.,1.9,.,.
COC(=O)C/C=C/[C@@H](C)[C@@H](/C=N/OC[C@@H](C)[C@H](OCc1ccccc1)C(C)C)NS(=O)(=O)c1ccc(C)cc1,-33.8,-0.39,13.0*,7.8,5.0
O=C(c1cc2ccccc2o1)N(C1CC1)C1(C(=O)Nc2ccccc2)CCCC1,.,.,4.2,.,.
C=CCOc1c(Cl)cc(CNc2ccc(C)c(Cl)c2)cc1OC,-17.6,-0.54,-0.1,-0.7,.
COc1ccccc1/C=C/C(=O)c1ccc(Cl)cc1,-39.3,-0.75,0.5,-6.4,.
CCOC(=O)C1=NN(c2ccccc2)C(=O)/C1=C\c1ccc(N(C)C)cc1,-40.2,-1.55,3.7,3.5,.
CCOc1ccccc1/C=N/NC(=O)CNC(=O)c1cccs1,.,.,-0.1,.,.
COc1cccc(CN(Cc2ccco2)C(c2ccc(F)cc2)c2nnnn2C(C)(C)C)c1 (stereo not given),-50.7,-0.11,13.9*,-2.7,3.4
COc1cc2c(cc1OC)C(C(=O)NCCN(C)C)C(c1cccs1)N(C)C2=O (stereo not given),.,.,-1.6,.,.
COc1ccc(OC)c(/C=C/C(=O)OCC(=O)Nc2cccc(Oc3ccccc3)c2)c1,-18.8,0.05,13.5*,4.3,3.0
CCc1ccccc1N1CCN(S(=O)(=O)c2cc(OC)ccc2OC)CC1,-42.9,-1.02,13.0*,-5.0,2.1
O=C1/C(=C\c2ccc3c(c2)OCO3)CCC/C1=C/c1ccc2c(c1)OCO2,-18.6,-1.29,8.1,-5.4,.
CC(C)(C)C1=CC(=Nc2ccccc2N)C=C(C(C)(C)C)C1=O,-30.5,1.16,0.0,3.9,.
COc1cccc(N/C(SC)=C(/C#N)C(=O)NCc2cccs2)c1,.,.,6.5,.,.
COc1cc(/C=N/NC(=O)C2C3CCCCC32C)cc(Br)c1O (stereo not given),-33.0,0.83,0.5,5.9,.
COc1cccc(-c2nc(=S)c3c(n2Cc2ccco2)CCCC3)c1,-15.6,-0.41,14.5*,15.0,2.2
Nc1cc(C(F)(F)F)ccc1-n1cccc1,.,.,2.9,.,.
O=S(=O)(c1ccccc1S(=O)(=O)N1CCCCC1)N1CCCCC1,-2.2,-0.69,2.9,1.1,.
CCOC(=O)Cc1csc(NC(=O)c2c(O)c3ccccc3n(CC(C)C)c2=O)n1,-105.1,-2.44,13.2*,69.2*,3.1
Cc1ccc(/C=C/C(=O)CCC(=O)O)cc1,.,.,0.6,.,.
SMILES,Yeast growth inh,sdo1 growth,RAM inhibit,Yeast lifespan up,RAM efflux-def
Cc1ccc(Cl)cc1N1CCN(C(=S)NCCc2ccccc2)CC1,.,.,13.0*,.,2.8
N#C/C(=C\c1c[nH]c2ccccc12)C(=O)Nc1ncc(Cc2ccc(Cl)cc2Cl)s1,-43.9,-0.32,13.9*,2.8,2.5
CCCCN1C(=O)/C(=C/C=C2\SCCN2C)SC1=S,.,.,12.7*,.,1.8
COc1ccc(OC)c(/C=C/C(=O)c2ccc(Cl)cc2)c1,-12.6,-1.55,13.2*,-18.3,4.8
Cc1cc(C)c(C#N)c(SCC(=O)c2cccs2)n1,-38.2,-1.59,2.9,-13.7,.
CC1=C(C(=O)OCc2ccccc2)C(c2ccc(Cl)cc2)NC(=O)N1CCCCCC(=O)O (stereo not given),-22.8,-0.2,4.3,21.4,.
O=C(CCC1CCCCC1)Nc1ccccc1-c1ccccc1,0.6,-1.78,24.7*,-14.9,4.7
Cc1ccc2nc(-c3ccc(NC(=O)CSc4nccc(=O)[nH]4)cc3)sc2c1,.,.,11.5*,.,2.6
Cc1ccc(C(=O)NCc2nnc(SCC(=O)NC(C)c3ccccc3)n2C)cc1 (stereo not given),.,.,0.8,.,.

# Screens: PubChem, several laboratories
